Source: ChEMBL document CHEMBL4325889, “Natural products hybrids: 3,5,4'-Trimethoxystilbene-5,6,7-trimethoxyflavone chimeric analogs as potential cytotoxic agents against diverse human cancer cells” (Eur J Med Chem, 2019)

Columns and labels:
Type in all cases: functional
UACC-257 = experiment: Growth inhibition of human UACC257 cells at 10 uM after 48 hrs by SRB assay relative to control; conditions: UACC-257, 48 h, read-out: GI
Outline: (§1)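 NCI screen against its human cancer cell line panel by the standard NCI protocol, SRB protein stain. Single dose of 10 μM. Percent growth inhibition versus control; values above 100% mean the cell population fell below the starting number. Each value is the mean of duplicates.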

NCI-H322M = experiment: Growth inhibition of human NCI-H322M cells at 10 uM after 48 hrs by SRB assay relative to control; conditions: read-out: GI
Outline: (§2)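 Screened at the National Cancer Institute by the standard NCI protocol using the sulforhodamine B assay, which measures cellular protein. Single dose of 10 µM. Result is percent growth inhibition; values above 100% mean cell number fell below the initial population. Values are the average of duplicates.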

UO-31 = experiment: Growth inhibition of human UO31 cells at 10 uM after 48 hrs by SRB assay relative to control; conditions: UO-31, 48 h, read-out: GI; outline: as §1
CCRF-CEM = experiment: Growth inhibition of human CCRF-CEM cells at 10 uM after 48 hrs by SRB assay relative to control; conditions: read-out: GI; outline: as §2
SNB-75 = experiment: Growth inhibition of human SNB75 cells at 10 uM after 48 hrs by SRB assay relative to control; conditions: SNB-75, 48 h, read-out: GI; outline: as §1
SR = experiment: Growth inhibition of human SR cells at 10 uM after 48 hrs by SRB assay relative to control; conditions: read-out: GI; outline: as §1
SN12C = experiment: Growth inhibition of human SN12C cells at 10 uM after 48 hrs by SRB assay relative to control; conditions: read-out: GI; outline: as §2
MOLT-4 = experiment: Growth inhibition of human MOLT4 cells at 10 uM after 48 hrs by SRB assay relative to control; conditions: MOLT-4, 48 h, read-out: GI; outline: as §2
ACHN = experiment: Growth inhibition of human ACHN cells at 10 uM after 48 hrs by SRB assay relative to control; conditions: read-out: GI; outline: as §2
SF-539 = experiment: Growth inhibition of human SF539 cells at 10 uM after 48 hrs by SRB assay relative to control; conditions: SF-539, 48 h, read-out: GI; outline: as §2
HOP-62 = experiment: Growth inhibition of human HOP62 cells at 10 uM after 48 hrs by SRB assay relative to control; conditions: HOP-62, 48 h, read-out: GI; outline: as §2
NCI-H522 = experiment: Growth inhibition of human NCI-H522 cells at 10 uM after 48 hrs by SRB assay relative to control; conditions: NCI-H522, 48 h, read-out: GI; outline: as §2
KM12 = experiment: Growth inhibition of human KM12 cells at 10 uM after 48 hrs by SRB assay relative to control; conditions: KM12, 48 h, read-out: GI; outline: as §2
U-251 = experiment: Growth inhibition of human U251 cells at 10 uM after 48 hrs by SRB assay relative to control; conditions: U-251, 48 h, read-out: GI; outline: as §1
HT-29 = experiment: Growth inhibition of human HT-29 cells at 10 uM after 48 hrs by SRB assay relative to control; conditions: HT-29, 48 h, read-out: GI; outline: as §2
NCI-H23 = experiment: Growth inhibition of human NCI-H23 cells at 10 uM after 48 hrs by SRB assay relative to control; conditions: NCI-H23, 48 h, read-out: GI; outline: as §2
NCI-H460 = experiment: Growth inhibition of human NCI-H460 cells at 10 uM after 48 hrs by SRB assay relative to control; conditions: NCI-H460, 48 h, read-out: GI; outline: as §2
HCT-15 = experiment: Growth inhibition of human HCT15 cells at 10 uM after 48 hrs by SRB assay relative to control; conditions: HCT-15, 48 h, read-out: GI; outline: as §2
A549 = experiment: Growth inhibition of human A549 cells at 10 uM after 48 hrs by SRB assay relative to control; conditions: A549, 48 h, read-out: GI; outline: as §2
SK-MEL-2 = experiment: Growth inhibition of human SK-MEL-2 cells at 10 uM after 48 hrs by SRB assay relative to control; conditions: SK-MEL-2, 48 h, read-out: GI; outline: as §2
786-0 = experiment: Growth inhibition of human 786-0 cells at 10 uM after 48 hrs by SRB assay relative to control; conditions: 786-0, 48 h, read-out: GI; outline: as §2
TK-10 = experiment: Growth inhibition of human TK10 cells at 10 uM after 48 hrs by SRB assay relative to control; conditions: TK-10, 48 h, read-out: GI; outline: as §1
Hs-578T = experiment: Growth inhibition of human Hs 578T cells at 10 uM after 48 hrs by SRB assay relative to control; conditions: read-out: GI; outline: as §2
LOX IMVI = experiment: Growth inhibition of human LOXIMVI cells at 10 uM after 48 hrs by SRB assay relative to control; conditions: read-out: GI; outline: as §2
HOP-92 = experiment: Growth inhibition of human HOP92 cells at 10 uM after 48 hrs by SRB assay relative to control; conditions: HOP-92, 48 h, read-out: GI; outline: as §2
SW-620 = experiment: Growth inhibition of human SW620 cells at 10 uM after 48 hrs by SRB assay relative to control; conditions: SW-620, 48 h, read-out: GI; outline: as §1
RPMI-8226 = experiment: Growth inhibition of human RPMI8226 cells at 10 uM after 48 hrs by SRB assay relative to control; conditions: RPMI-8226, 48 h, read-out: GI; outline: as §2
SF-295 = experiment: Growth inhibition of human SF295 cells at 10 uM after 48 hrs by SRB assay relative to control; conditions: SF-295, 48 h, read-out: GI; outline: as §2
CAKI-1 = experiment: Growth inhibition of human Caki1 cells at 10 uM after 48 hrs by SRB assay relative to control; conditions: CAKI-1, 48 h, read-out: GI; outline: as §2
MDA-MB-468 = experiment: Growth inhibition of human MDA-MB-468 cells at 10 uM after 48 hrs by SRB assay relative to control; conditions: MDA-MB-468, 48 h, read-out: GI; outline: as §2
COLO 205 = experiment: Growth inhibition of human COLO205 cells at 10 uM after 48 hrs by SRB assay relative to control; conditions: COLO 205, 48 h, read-out: GI; outline: as §2
Malme-3M = experiment: Growth inhibition of human MALME-3M cells at 10 uM after 48 hrs by SRB assay relative to control; conditions: read-out: GI; outline: as §2
SK-MEL-28 = experiment: Growth inhibition of human SK-MEL-28 cells at 10 uM after 48 hrs by SRB assay relative to control; conditions: SK-MEL-28, 48 h, read-out: GI; outline: as §2
OVCAR-4 = experiment: Growth inhibition of human OVCAR4 cells at 10 uM after 48 hrs by SRB assay relative to control; conditions: OVCAR-4, 48 h, read-out: GI; outline: as §2
MCF7 = experiment: Growth inhibition of human MCF7 cells at 10 uM after 48 hrs by SRB assay relative to control; conditions: MCF7, 48 h, read-out: GI; outline: as §2
IGROV-1 = experiment: Growth inhibition of human IGROV1 cells at 10 uM after 48 hrs by SRB assay relative to control; conditions: IGROV-1, 48 h, read-out: GI; outline: as §2

Structure (SMILES) | inhibition of growth at 10 µM (UACC-257) [%] | inhibition of growth at 10 µM (NCI-H322M) [%] | inhibition of growth at 10 µM (UO-31) [%] | inhibition of growth at 10 µM (CCRF-CEM) [%] | inhibition of growth at 10 µM (SNB-75) [%] | inhibition of growth at 10 µM (SR) [%] | inhibition of growth at 10 µM (SN12C) [%] | inhibition of growth at 10 µM (MOLT-4) [%] | inhibition of growth at 10 µM (ACHN) [%] | inhibition of growth at 10 µM (SF-539) [%] | inhibition of growth at 10 µM (HOP-62) [%] | inhibition of growth at 10 µM (NCI-H522) [%] | inhibition of growth at 10 µM (KM12) [%] | inhibition of growth at 10 µM (U-251) [%] | inhibition of growth at 10 µM (HT-29) [%] | inhibition of growth at 10 µM (NCI-H23) [%] | inhibition of growth at 10 µM (NCI-H460) [%] | inhibition of growth at 10 µM (HCT-15) [%] | inhibition of growth at 10 µM (A549) [%] | inhibition of growth at 10 µM (SK-MEL-2) [%] | also measured
COc1ccc(NC(=O)c2cccc(-c3cc(=O)c4c(OC)c(OC)c(OC)cc4o3)c2)cc1 | -2.76 | 24.5 | 56.1 | 50.7 | 19.7 | 18.4 | 35 | 36.8 | 33.4 | 27.7 | 31 | 39 | 45.2 | 13.9 | 32.9 | 28.7 | 33.9 | 52.9 | 22.4 | 15.3 | inhibition of growth at 10 µM (786-0): 29.3%; inhibition of growth at 10 µM (TK-10): 15.7%; inhibition of growth at 10 µM (Hs-578T): 41.6%; inhibition of growth at 10 µM (LOX IMVI): 75.4%; inhibition of growth at 10 µM (HOP-92): 52.7%; inhibition of growth at 10 µM (SW-620): 6.52%; inhibition of growth at 10 µM (RPMI-8226): 87.5%; inhibition of growth at 10 µM (SF-295): 33.6%; inhibition of growth at 10 µM (CAKI-1): 63.7%; inhibition of growth at 10 µM (MDA-MB-468): 24.3%; inhibition of growth at 10 µM (COLO 205): 30.6%; inhibition of growth at 10 µM (Malme-3M): 21.4%; inhibition of growth at 10 µM (SK-MEL-28): 28.7%; inhibition of growth at 10 µM (OVCAR-4): 15.3%; inhibition of growth at 10 µM (MCF7): 21.1%; inhibition of growth at 10 µM (IGROV-1): 38.7%
COc1cccc(NC(=O)c2cccc(-c3cc(=O)c4c(OC)c(OC)c(OC)cc4o3)c2)c1 | 7.62 | 19.9 | 68.4 | 59.5 | 10.2 | 58.1 | 37.7 | 51.5 | 37.5 | 22.5 | 40.5 | 53.4 | 46.3 | 37.9 | 49.2 | 36.9 | 39.9 | 45.3 | 37.2 | 24.3 | inhibition of growth at 10 µM (786-0): 31.1%; inhibition of growth at 10 µM (TK-10): 21.2%; inhibition of growth at 10 µM (Hs-578T): 53.8%; inhibition of growth at 10 µM (LOX IMVI): 50.1%; inhibition of growth at 10 µM (HOP-92): 58.1%; inhibition of growth at 10 µM (SW-620): 10.4%; inhibition of growth at 10 µM (RPMI-8226): 83%; inhibition of growth at 10 µM (SF-295): 29.2%; inhibition of growth at 10 µM (CAKI-1): 25.3%; inhibition of growth at 10 µM (MDA-MB-468): 21%; inhibition of growth at 10 µM (COLO 205): 31.7%; inhibition of growth at 10 µM (Malme-3M): 15.2%; inhibition of growth at 10 µM (SK-MEL-28): 26.6%; inhibition of growth at 10 µM (OVCAR-4): 37.4%; inhibition of growth at 10 µM (MCF7): 12.3%; inhibition of growth at 10 µM (IGROV-1): 46.7%
COc1ccc(C(=O)Nc2cccc(-c3cc(=O)c4c(O)c(OC)c(OC)cc4o3)c2)cc1 | 13.6 | 8.16 | 4.63 | 11.9 | 32.5 | 20.8 | 25.7 | 19.1 | 23.7 | 15.3 | 30.2 | 34.4 | -0.05 | 28.9 | 1.12 | 15.7 | 17.4 | 7.47 | 15.1 | 16.6 | inhibition of growth at 10 µM (786-0): 24.5%; inhibition of growth at 10 µM (TK-10): 18.4%; inhibition of growth at 10 µM (Hs-578T): 25.8%; inhibition of growth at 10 µM (LOX IMVI): 6.47%; inhibition of growth at 10 µM (HOP-92): 42.3%; inhibition of growth at 10 µM (SW-620): 9.52%; inhibition of growth at 10 µM (RPMI-8226): 25.2%; inhibition of growth at 10 µM (SF-295): 20.6%; inhibition of growth at 10 µM (CAKI-1): 20%; inhibition of growth at 10 µM (MDA-MB-468): -6.18%; inhibition of growth at 10 µM (COLO 205): -7.69%; inhibition of growth at 10 µM (Malme-3M): 0.28%; inhibition of growth at 10 µM (SK-MEL-28): 9.4%; inhibition of growth at 10 µM (OVCAR-4): 4.66%; inhibition of growth at 10 µM (MCF7): 9.78%; inhibition of growth at 10 µM (IGROV-1): 2.38%
